Results taken from ChEMBL document CHEMBL1142665, “Synthesis and cytotoxic evaluation of novel spirohydantoin derivatives of the dihydrothieno[2,3-b]naphtho-4,9-dione system” (J Med Chem, 2005).

Legend:
SW-620 = assay: Inhibitory concentration against SW 620 human colon carcinoma cell line; type: functional, cell-based
Method in brief: (§1)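 Monolayer cultures in RPMI-1640 with 10% FBS; sensitive lines from ATCC, drug-resistant sublines from Istituto Tumori of Milan. Cells seeded at about 10% confluency and allowed 24 h to attach and recover. Exposed to varying drug concentrations for 24 h at 37 °C under 5% CO2, washed, then grown 48 h drug-free. Vehicle-matched controls. SRB read-out as %T/C. IC50 taken from dose/effect curve. Triplicate wells, mean of ≥3 independent experiments.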

MCF7 [1] = assay: Inhibitory concentration against MCF-7 human breast carcinoma cell line; type: functional, cell-based; method in brief: as §1
A2780cisR = assay: Inhibitory concentration against A2780 ovarian carcinoma resistant to cisplatin; type: functional, cell-based; details: Homo sapiens; method in brief: as §1
[2] = Inhibitory concentration against MeVo melanoma cell line; type: functional, Homo sapiens; method in brief: as §1
KB = assay: Inhibitory concentration against KB epidermal carcinoma cell line; type: functional, cell-based; details: Homo sapiens; method in brief: as §1
A2780 [3] = assay: Inhibitory concentration against A2780 ovarian carcinoma cell line; type: functional, cell-based; details: Homo sapiens; method in brief: as §1
NCI-H460 = assay: Inhibitory concentration against NCI-H460 lung carcinoma cell line; type: functional, cell-based; details: Homo sapiens; method in brief: as §1
LoVo = assay: Inhibitory concentration against LoVo colon carcinoma cell line; type: functional, cell-based; details: Homo sapiens; method in brief: as §1
HEp-2 = assay: Inhibitory concentration against Hep-2 epidermal carcinoma cell line; type: functional, cell-based; details: Homo sapiens; method in brief: as §1
A549 = assay: Inhibitory concentration against A549 lung carcinoma cell line; type: functional, cell-based; details: Homo sapiens; method in brief: as §1
A2780 [4] = assay: Inhibitory concentration against A2780 ovarian carcinoma resistant to doxorubicin; type: functional, cell-based; details: Homo sapiens; method in brief: as §1
MCF7 [5] = assay: Inhibitory concentration against MCF-7 human breast carcinoma resistant to doxorubicin; type: functional, cell-based; method in brief: as §1

| IC50 (SW-620; Homo sapiens, SW-620) [nM] | IC50 (MCF7 [1]; Homo sapiens, MCF7) [nM] | other results | SMILES |
| --- | --- | --- | --- |
| – | – | IC50 (SW-620; sw-620): 65 nM; IC50 (MCF7 [1]; mcf7): 27 nM | CN(C)CCCN1C(=O)NC2(CSC3=C2C(=O)c2ccccc2C3=O)C1=O (stereo in doubt; (-)-15) |
| 50 | 21 | – | CCN(CC)CCN1C(=O)NC2(CSC3=C2C(=O)c2ccccc2C3=O)C1=O (configuration not stated) |
| 178 | – | IC50 (A2780cisR): 6 nM; IC50 [2]: 820 nM; IC50 (KB): 21 nM; IC50 (A2780 [3]): 7 nM; IC50 (NCI-H460): 10 nM; IC50 (LoVo): 33 nM; IC50 (HEp-2): 59 nM; IC50 (A549): 64 nM; IC50 (A2780 [4]): 290 nM | COc1cccc2c1C(=O)c1c(O)c3c(c(O)c1C2=O)C[C@@](O)(C(=O)CO)C[C@@H]3O[C@H]1C[C@H](N)[C@H](O)[C@H](C)O1 [DOXORUBICIN] |
| 119 | 40 | – | O=C1C2=C(C(=O)c3ccccc31)C1(CS2)NC(=O)N(CCCO)C1=O (configuration not stated) |
| – | – | IC50 (SW-620; sw-620): 34 nM; IC50 (MCF7 [1]; mcf7): 20 nM | NCCN1C(=O)NC2(CSC3=C2C(=O)c2ccccc2C3=O)C1=O (single isomer, unassigned; (+)) |
| 198 | 69 | – | O=C1C2=C(C(=O)c3ccccc31)C1(CS2)NC(=O)N(CCO)C1=O (configuration not stated) |
| 740 | 178 | – | CCCCN1C(=O)NC2(CSC3=C2C(=O)c2ccccc2C3=O)C1=O (configuration not stated) |
| 379 | 104 | – | CCCN1C(=O)NC2(CSC3=C2C(=O)c2ccccc2C3=O)C1=O (configuration not stated) |
| 57 | 32 | – | CN(C)CCN1C(=O)NC2(CSC3=C2C(=O)c2ccccc2C3=O)C1=O (configuration not stated) |
| 35 | 22 | – | NCCN1C(=O)NC2(CSC3=C2C(=O)c2ccccc2C3=O)C1=O (stereo in doubt; 11) |
| 54 | 26 | – | CCN(CC)CCCN1C(=O)NC2(CSC3=C2C(=O)c2ccccc2C3=O)C1=O (configuration not stated) |
| 203 | 116 | – | CCN1C(=O)NC2(CSC3=C2C(=O)c2ccccc2C3=O)C1=O (configuration not stated) |
| – | – | IC50 (SW-620; sw-620): 47 nM; IC50 (MCF7 [1]; mcf7): 31 nM | NCCN1C(=O)NC2(CSC3=C2C(=O)c2ccccc2C3=O)C1=O (stereo in doubt; (-)-11) |
| – | – | IC50 (SW-620; sw-620): 60 nM | CN(C)CCCN1C(=O)NC2(CSC3=C2C(=O)c2ccccc2C3=O)C1=O (single isomer, unassigned; (+)) |
| 68 | 35 | – | NCCCCN1C(=O)NC2(CSC3=C2C(=O)c2ccccc2C3=O)C1=O (configuration not stated) |
| 52 | 25 | – | NCCCN1C(=O)NC2(CSC3=C2C(=O)c2ccccc2C3=O)C1=O (configuration not stated) |
| 58 | 19 | IC50 (A2780cisR): 110 nM; IC50 [2]: 250 nM; IC50 (KB): 100 nM; IC50 (A2780 [3]): 68 nM; IC50 (NCI-H460): 260 nM; IC50 (LoVo): 230 nM; IC50 (HEp-2): 170 nM; IC50 (A549): 110 nM; IC50 (A2780 [4]): 130 nM; IC50 (MCF7 [5]): 173 nM | CN(C)CCCN1C(=O)NC2(CSC3=C2C(=O)c2ccccc2C3=O)C1=O (stereo in doubt; 15) |
| 900 | 331 | – | CC(C)(C)N1C(=O)NC2(CSC3=C2C(=O)c2ccccc2C3=O)C1=O (configuration not stated) |
| 108 | 23 | – | CN1C(=O)NC2(CSC3=C2C(=O)c2ccccc2C3=O)C1=O (configuration not stated) |
| 562 | 178 | – | CCC(C)N1C(=O)NC2(CSC3=C2C(=O)c2ccccc2C3=O)C1=O (configuration not stated) |
